Laboratory results from ChEMBL document CHEMBL1821616, “New insights into the structural requirements for pro-apoptotic agents based on 2,4-diaminoquinazoline, 2,4-diaminopyrido[2,3-d]pyrimidine and 2,4-diaminopyrimidine derivatives” (Eur J Med Chem, 2011).
The source made the active and inactive calls. The calls are words filed in the database; no cut-off is given here.

Assays:
T-24 [1] = test: Induction of apoptosis in human T24 cells assessed as DNA fragmentation after 48 hrs by ELISA relative to control; format: functional
Procedure, shortened: (§1)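 DNA fragmentation was measured with the Cell Death Detection ELISA Plus kit after treatment of cultured tumour cells. The signal is expressed relative to untreated control cultures, which are set to 1.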

T-24 [2] = test: Cytotoxicity against human T24 cells after 72 hrs by neutral red dye assay; format: functional, cell-based; settings: T-24, 72 h
Procedure, shortened: (§2)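 Human tumour cells were grown as monolayers with 10% FBS and penicillin/streptomycin at 37 °C in 5% CO2 (HT-29 and T-24 in McCoy's, MDA-MB-231 in Leibovitz). They were exposed to compound in DMSO (≤0.5% v/v final) at screening concentrations of 20 and 100 μM for 72 h and read by neutral red uptake. Survival is relative to cells given DMSO only, in triplicate.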

MDA-MB-231 [3] = test: Induction of apoptosis in human MDA-MB-231 cells assessed as DNA fragmentation after 24 hrs by ELISA relative to control; format: functional; procedure, shortened: as §1
MDA-MB-231 [4] = test: Cytotoxicity against human MDA-MB-231 cells after 72 hrs by neutral red dye assay; format: functional, cell-based; settings: MDA-MB-231, 72 h; procedure, shortened: as §2
HT-29 [5] = test: Induction of apoptosis in human HT-29 cells assessed as DNA fragmentation after 48 hrs by ELISA relative to control; format: functional; procedure, shortened: as §1
HT-29 [6] = test: Induction of apoptosis in human HT-29 cells assessed as caspase3 activation at IC50 after 48 hrs by FACS analysis relative to control; format: functional
Procedure, shortened: (§3)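 Active caspase-3 was detected by flow cytometry with a FITC anti-active-caspase-3 antibody kit, with readings at 14, 24 and 48 h. Treated cells were compared with untreated control cells. Results are scored as (+) for an increase of about 50% and (++) for a larger rise.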

T-24 [7] = test: Cytotoxicity against human T24 cells assessed as cell survival at 100 uM after 72 hrs by neutral red dye assay; format: functional; settings: T-24, 72 h, read-out: Survival
Procedure, shortened: (§4)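 HT-29 and T-24 cells were grown in McCoy's medium and MDA-MB-231 in Leibovitz, each with 10% FBS plus penicillin/streptomycin, as monolayers at 37 °C in 5% CO2. Compounds in DMSO (≤0.5% v/v final) were applied for 72 h. Survival was read by neutral red uptake against 0.5% DMSO-treated cells, as the mean of triplicates.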

T-24 [8] = test: Induction of apoptosis in human T24 cells assessed as caspase3 activation at IC50 after 48 hrs by FACS analysis relative to control; format: functional; procedure, shortened: as §3
HT-29 [9] = test: Cytotoxicity against human HT-29 cells after 72 hrs by neutral red dye assay; format: functional, cell-based; settings: HT-29, 72 h; procedure, shortened: as §2
MDA-MB-231 [10] = test: Cytotoxicity against human MDA-MB-231 cells assessed as cell survival at 100 uM after 72 hrs by neutral red dye assay; format: functional; settings: MDA-MB-231, 72 h, read-out: Survival; procedure, shortened: as §4
[11] = Cytotoxicity against human CRL11233 cells assessed as cell survival at 20 to 100 uM after 72 hrs by neutral red dye assay; format: cell-based; settings: read-out: Survival
Procedure, shortened: (§5)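 The non-tumoral lines were grown with 10% FBS plus penicillin/streptomycin, as monolayers at 37 °C in 5% CO2: CRL-8799 in MEG medium and CRL-11233 in BEGM. Compounds in DMSO (≤0.5% v/v final) were applied for 72 h. Survival was read by neutral red uptake against 0.5% DMSO solvent-treated controls, as the mean of triplicates.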

HT-29 [12] = test: Cytotoxicity against human HT-29 cells assessed as cell survival at 100 uM after 72 hrs by neutral red dye assay; format: functional; settings: HT-29, 72 h, read-out: Survival; procedure, shortened: as §4
[13] = Cytotoxicity against human CRL8799 cells assessed as cell survival at 20 to 100 uM after 72 hrs by neutral red dye assay; format: cell-based; settings: read-out: Survival; procedure, shortened: as §5

Compound	Activity (T-24 [1])	IC50 (T-24 [2])	Activity (MDA-MB-231 [3])	IC50 (MDA-MB-231 [4])	Activity (HT-29 [5])	Activity (HT-29 [6])	viability at 100 µM (T-24 [7])	Activity (T-24 [8])	IC50 (HT-29 [9])	viability at 100 µM (MDA-MB-231 [10])	viability at 72 h, up to 100 µM [11]	viability at 100 µM (HT-29 [12])	viability at 72 h, up to 100 µM [13]	fold change (FC) (T-24 [1])	fold change (FC) (MDA-MB-231 [3])	fold change (FC) (HT-29 [5])
Brc1ccc(CCNc2nc(NCCc3ccc(Br)cc3)c3ccccc3n2)cc1	inactive	3.32 µM	inactive	10.4 µM	inactive	50%	< 45%	50%	3.47 µM	< 45%	1%	< 45%	11%			
CCCCCNc1nc(SCC)nc2ncccc12		4.3 µM		1.3 µM		50%	< 45%	75%	5.1 µM	< 45%	100%	< 45%	88%	3.6	6.6	5
CCCCCNc1nc(SCCCC)nc2ncccc12	inactive	8.9 µM		6.3 µM			< 45%	50%	12.6 µM	< 45%	76%	< 45%	84%		1.7	1.9
c1ccc(CCNc2nc(NCCc3ccccc3)c3cccnc3n2)cc1		8.1 µM	inactive	1.2 µM		50%	< 45%	75%	2.5 µM	< 45%	0%	< 45%	0%	1.2		9.2
CCCCCCNc1nc(SCCCC)nc2ncccc12		4.5 µM		1.2 µM		75%	< 45%	75%	2.8 µM	< 45%	99%	< 45%	95%	4.3	9.3	6.4
c1ccc(CNc2nc(NCc3ccccc3)c3cccnc3n2)cc1		13.4 µM	inactive	10.3 µM			< 45%	50%	11 µM	< 45%	90%	< 45%	85%	4.6		2.5
COc1ccc(CNc2nc(NCc3ccc(OC)cc3)c3cccnc3n2)cc1				2.9 µM		50%	< 45%			< 45%	100%	< 45%	85%	2.3	1.5	2.7
c1ccc(CCCCNc2nc(NCCCCc3ccccc3)c3cccnc3n2)cc1		1.4 µM	inactive	1.1 µM		50%	< 45%		5 µM	< 45%	82%	< 45%	86%	4.6		1.4
COc1ccc(CNc2nc(NCc3ccc(OC)cc3)c3ccccc3n2)cc1		3.87 µM	inactive	3.87 µM		50%	< 45%		2.88 µM	< 45%	100%	< 45%	0%	5		8.5
c1ccc(CCCNc2ccnc(NCCCc3ccccc3)n2)cc1		8.67 µM		0.36 µM	inactive	50%	< 45%		12.4 µM	< 45%	1%	< 45%	10%	1.7	3.2	
c1ccc(CCCNc2nc(NCCCc3ccccc3)c3ccccc3n2)cc1	inactive	3.45 µM	inactive	4.18 µM	inactive	75%	< 45%	75%	2.2 µM	< 45%	2%	< 45%	87%			
c1ccc(CCCNc2nc(NCCCc3ccccc3)c3cccnc3n2)cc1		13.2 µM		5.8 µM		50%	< 45%		1.7 µM	< 45%	0%	< 45%	0%	3.1	1.6	6
CCCCCNc1nc(NCCCCC)c2ccccc2n1		5.25 µM		3.13 µM			< 45%	50%	3.57 µM	< 45%	5%	< 45%	4%	1.8	2.5	1.7
c1ccc(CCCCNc2nc(NCCCCc3ccccc3)c3ccccc3n2)cc1	inactive	11.9 µM	inactive	1.22 µM			< 45%	75%	3.78 µM	< 45%	11%	< 45%	6%			2
CCCCCCCNc1nc(SCC)nc2ncccc12	inactive	5.3 µM		2.6 µM			< 45%	75%	19.9 µM	< 45%	100%	< 45%	93%		2.7	2.4
CCCCCNc1nc(SC(C)C)nc2ncccc12		7.9 µM		5.6 µM		75%	< 45%	50%	25.2 µM	< 45%	66%	< 45%	100%	1.7	2.2	4.2
c1ccc(CCNc2nc(NCCc3ccccc3)c3ccccc3n2)cc1	inactive	2.86 µM	inactive	2.18 µM	inactive		< 45%	50%	2.3 µM	< 45%	100%	< 45%	92%			
c1ccc(CNc2nc(NCc3ccccc3)c3ccccc3n2)cc1	inactive	5.96 µM	inactive	1.79 µM			< 45%	75%	4.72 µM	< 45%	100%	< 45%	89%			3.6
Cc1ccc(CCNc2nc(NCCc3ccc(C)cc3)c3ccccc3n2)cc1	inactive	2.17 µM		4.65 µM	inactive	50%	< 45%		1.64 µM	< 45%	0%	< 45%	0%		2.4	
